Measurements: ChEMBL document CHEMBL1629554, “Activity of the small modified amino acid alpha-hydroxy glycineamide on in vitro and in vivo human immunodeficiency virus type 1 capsid assembly and infectivity” (Antimicrob Agents Chemother, 2008)
Activity calls are given as the source filed them. The calls are words filed in the database; no cut-off is given here.

Assays:
[1] = system: Human immunodeficiency virus 1; test: Antiviral activity against reverse transcriptase and protease inhibitor-resistant HIV-1 isolate HI95-10 harboring reverse transcriptase V179I and protease M36I, L63P mutant gene infected in human PBMC; assay type: functional, organism-based; settings: Human immunodeficiency virus 1, isolate HI95-10
Summary of the method: (§1)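 Clinical isolate stocks were grown in PBMC and titred by 10-fold serial dilution (TCID50). PBMC (600,000 cells/ml) were infected at 100 TCID50 and cultured with 1, 4, 16, 64 or 256 μM α-HGA, in duplicate, with untreated infected controls. Medium was changed on days 5–7. Supernatant p24 was measured by sandwich ELISA against a recombinant p24 standard up to day 14, and EC50 was derived.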

Vaccinia virus = test: Antiviral activity against Vaccinia virus infected in HEL cells; assay type: functional, organism-based; settings: Orthopoxvirus vaccinia
[2] = system: Human immunodeficiency virus 1; test: Antiviral activity against HIV-1 3B infected in human PBMC; assay type: functional, organism-based; settings: Human immunodeficiency virus 1, 3B
[3] = system: Human immunodeficiency virus 1; test: Antiviral activity against HIV-1 assessed as inhibition of viral p24 tubular protein assembly at 50 uM by TEM assay; assay type: functional, organism-based
[4] = system: Human immunodeficiency virus 1; test: Antiviral activity against reverse transcriptase and protease inhibitor-resistant HIV-1 isolate HI98-100 harboring reverse transcriptase M41L, A98G, M184V, L210W, T215Y and protease L10F,K20R, M36I, M46I, L63P, V82A mutant gene infected in human PBMC; assay type: functional, organism-based; settings: Human immunodeficiency virus 1, isolate HI98-100; summary of the method: as §1
[5] = system: Human immunodeficiency virus 1; test: Antiviral activity against HIV-1 SF-2 infected in human PBMC; assay type: functional, organism-based; settings: Human immunodeficiency virus 1, SF-2
[6] = system: Human immunodeficiency virus 1; test: Antiviral activity against reverse transcriptase and protease inhibitor-resistant HIV-1 isolate HI99-58 harboring reverse transcriptase D67N, K70R, A98S, Y181C, K219Q and protease M36I, L63P, I93L mutant gene infected in human PBMC; assay type: functional, organism-based; settings: Human immunodeficiency virus 1, isolate HI99-58; summary of the method: as §1
CCRF-CEM = test: Cytotoxic activity against human CEM cells at 1000 uM after 14 days by trypan blue assay; assay type: cell-based; settings: 336 h
Summary of the method: (§2)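 PBMC (600,000 cells/ml) or cell lines (200,000 cells/ml) cultured 14 days with 25, 100, 250, 500 or 1,000 μM compound; viable and dead cells counted in a counting chamber after 0.4% trypan blue staining.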

[7] = system: Human immunodeficiency virus 1; test: Antiviral activity against HIV-1 pNL4-3 infected in human PBMC; assay type: functional, organism-based; settings: Human immunodeficiency virus 1, pNL4-3
[8] = system: Human immunodeficiency virus 1; test: Antiviral activity against HIV-1 assessed as inhibition of viral p24 tubular protein assembly by spectrophotometry; assay type: functional, organism-based
[9] = system: Human immunodeficiency virus 1; test: Antiviral activity against HIV-1 SF-2 infected in human H9 cells assessed as appearance of tangential slice of dense core viral particles at 10 uM by TEM assay (reference value: 29%); assay type: functional
[10] = system: Human immunodeficiency virus 1; test: Antiviral activity against reverse transcriptase and protease inhibitor-resistant HIV-1 isolate HI93-49 harboring reverse transcriptase L74V, V106I and protease […] mutant gene infected in human PBMC; assay type: functional, organism-based; settings: Human immunodeficiency virus 1, isolate HI93-49; summary of the method: as §1
[11] = system: Human immunodeficiency virus 1; test: Antiviral activity against HIV-1 SF-2 infected in human H9 cells assessed as appearance of immature viral core morphology at 10 uM by TEM (reference value: 9%); assay type: functional
HeLa = test: Cytotoxic activity against human HeLa cells at 1000 uM after 14 days by trypan blue assay; assay type: cell-based; settings: 336 h; summary of the method: as §2
[12] = system: Human immunodeficiency virus 1; test: Antiviral activity against reverse transcriptase and protease inhibitor-resistant HIV-1 isolate HI94-18 harboring reverse transcriptase M230S mutant gene infected in human PBMC; assay type: functional, organism-based; settings: Human immunodeficiency virus 1, isolate HI94-18; summary of the method: as §1
[13] = system: Human immunodeficiency virus 1; test: Antiviral activity against reverse transcriptase and protease inhibitor-resistant HIV-1 isolate HI90-317 harboring reverse transcriptase M41L, T215Y and protease M36I, […], A71T, I93L mutant gene infected in human PBMC; assay type: functional, organism-based; settings: Human immunodeficiency virus 1, isolate HI90-317; summary of the method: as §1
[14] = system: Human immunodeficiency virus 1; test: Antiviral activity against HIV-1 SF-2 infected in human H9 cells assessed as appearance of distorted core structured viral particles by TEM assay; assay type: functional
[15] = system: Human immunodeficiency virus 1; test: Antiviral activity against HIV-1 SF-2 infected in human H9 cells assessed as appearance of parallel slice of dense core viral particles at 10 uM by TEM assay (reference value: 41%); assay type: functional
PBMC [16] = test: Effect on PHA-induced human PBMC cell proliferation at 2000 uM by beta scintillation counting; assay type: functional, cell-based
Summary of the method: (§3)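 PBMC (600,000 cells/ml) cultured 96 h in RPMI/10% FCS with PHA (2.5 μg/ml) and compound at 10–2,000 μM; [³H]thymidine (1 μCi/100,000 cells) added 8 h before end. Lysed cells harvested on nitrocellulose filters, cpm by β-scintillation counting. Untreated cells and cyclosporine (1 μg/ml) as controls.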

[17] = system: Human immunodeficiency virus 1; test: Antiviral activity against reverse transcriptase and protease inhibitor-resistant HIV-1 isolate HI96-88 harboring reverse transcriptase M41L, E44A, D67N, T69D, L210W, T215Y and protease L63P mutant gene infected in human PBMC; assay type: functional, organism-based; settings: Human immunodeficiency virus 1, isolate HI96-88; summary of the method: as §1
[18] = system: Human immunodeficiency virus 1; test: Antiviral activity against HIV-1 assessed as inhibition of viral p24 tubular protein assembly at 100 uM by TEM assay; assay type: functional, organism-based
[19] = system: Human immunodeficiency virus 1; test: Antiviral activity against reverse transcriptase and protease inhibitor-resistant HIV-1 isolate HI98-80 harboring reverse transcriptase M41L, D67N, M184V, T215F, K219Q and protease M36I mutant gene infected in human PBMC; assay type: functional, organism-based; settings: Human immunodeficiency virus 1, isolate HI98-80; summary of the method: as §1
[20] = system: Human immunodeficiency virus 1; test: Antiviral activity against HIV-1 SF-2 infected in human H9 cells assessed as appearance of empty core viral particles at 10 uM by TEM assay (reference value: 0%); assay type: functional
[21] = system: Human immunodeficiency virus 1; test: Antiviral activity against HIV-1 assessed as inhibition of viral p24 tubular protein assembly at 100 uM by spectrophotometry; assay type: functional, organism-based
[22] = system: Human immunodeficiency virus 1; test: Antiviral activity against reverse transcriptase and protease inhibitor-resistant HIV-1 isolate HI98-82 harboring reverse transcriptase M184V and protease L10I, I47M, L63P, I93L mutant gene infected in human PBMC; assay type: functional, organism-based; settings: Human immunodeficiency virus 1, isolate HI98-82; summary of the method: as §1
[23] = system: Human immunodeficiency virus 1; test: Antiviral activity against reverse transcriptase and protease inhibitor-resistant HIV-1 isolate HI97-59 harboring reverse transcriptase M184V, L210W, T215Y and protease L10I, L63T mutant gene infected in human PBMC; assay type: functional, organism-based; settings: Human immunodeficiency virus 1, isolate HI97-59; summary of the method: as §1
[24] = system: Human immunodeficiency virus 1; test: Antiviral activity against HIV-1 SF-2 infected in human H9 cells assessed as appearance of partially empty core viral particles at 10 uM by TEM assay (reference value: 13%); assay type: functional
[25] = system: Human immunodeficiency virus 1; test: Antiviral activity against reverse transcriptase and protease inhibitor-resistant HIV-1 isolate HI93-124 harboring reverse transcriptase N67D, T69D, K70R, T215F, K219Q and protease […] mutant gene infected in human PBMC; assay type: functional, organism-based; settings: Human immunodeficiency virus 1, isolate HI93-124; summary of the method: as §1
PBMC [26] = test: Effect on PHA-induced human PBMC cell proliferation up to 400 uM by beta scintillation counting; assay type: functional, cell-based; summary of the method: as §3
[27] = system: Human immunodeficiency virus 1; test: Antiviral activity against reverse transcriptase and protease inhibitor-resistant HIV-1 isolate HI98-96 harboring reverse transcriptase D67N, T69N, K70R, A98G, M184V, T215F, K219Q and protease L63P, G73T, D60E, L90M mutant gene infected in human PBMC; assay type: functional, organism-based; settings: Human immunodeficiency virus 1, isolate HI98-96; summary of the method: as §1
[28] = system: Human immunodeficiency virus 1; test: Antiviral activity against HIV-1 SF-2 infected in human H9 cells assessed as appearance of two separate core structured viral particles at 10 uM by TEM assay (reference value: 0%); assay type: functional
[29] = system: Vesicular stomatitis virus; test: Antiviral activity against Vesicular stomatitis virus infected in human HeLa cells; assay type: functional, organism-based
Human alphaherpesvirus 2 = test: Antiviral activity against Herpes simplex virus type 2 infected in HEL cells; assay type: functional, organism-based; settings: Human alphaherpesvirus 2, HEL
Summary of the method: (§4)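 Cell cultures grown to confluence in microtiter wells, inoculated with 100 TCID50 of virus; after 1 h adsorption, residual virus removed, then incubated with fivefold dilutions of test compound. Viral cytopathicity scored once complete in untreated infected control cultures.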

[30] = Cytotoxic activity against human Molt4/C8 cells at 1000 uM after 14 days by trypan blue assay; assay type: cell-based; settings: molt-4, 336 h; summary of the method: as §2
L1210 = test: Cytotoxic activity against mouse L1210 cells at 1000 uM after 14 days by trypan blue assay; assay type: cell-based; settings: l1210, 336 h; summary of the method: as §2
H9 = test: Cytotoxic activity against human H9 cells at 1000 uM after 14 days by trypan blue assay; assay type: cell-based; settings: h9, 336 h; summary of the method: as §2
[31] = system: Human immunodeficiency virus 1; test: Antiviral activity against HIV-1 SF-2 infected in human H9 cells assessed as appearance of irregular core viral particles at 10 uM by TEM assay (reference value: 1%); assay type: functional
[32] = system: Human immunodeficiency virus 1; test: Antiviral activity against reverse transcriptase and protease inhibitor-resistant HIV-1 isolate HI90-79 harboring reverse transcriptase M230V and protease M36I, […], A71T, I93L mutant gene infected in human PBMC; assay type: functional, organism-based; settings: Human immunodeficiency virus 1, isolate HI90-79; summary of the method: as §1
[33] = system: Human immunodeficiency virus 1; test: Antiviral activity against HIV-1 SF-2 infected in human H9 cells assessed as appearance of tubular core viral particles at 10 uM by TEM assay (reference value: 6%); assay type: functional
PBMC [34] = test: Cytotoxic activity against human PBMC at 1000 uM after 14 days by trypan blue assay; assay type: cell-based; settings: 336 h; summary of the method: as §2
FM3A = test: Cytotoxic activity against mouse FM3A cells at 1000 uM after 14 days by trypan blue assay; assay type: cell-based; settings: 336 h; summary of the method: as §2
[35] = system: Human immunodeficiency virus 1; test: Antiviral activity against reverse transcriptase and protease inhibitor-resistant HIV-1 isolate HI96-90 harboring reverse transcriptase M41L, E44A, V118L, M184V, L210W, T215Y and protease L10I, L63P mutant gene infected in human PBMC; assay type: functional, organism-based; settings: Human immunodeficiency virus 1, isolate HI96-90; summary of the method: as §1
[36] = system: Human immunodeficiency virus 1; test: Antiviral activity against HIV-1 infected in human HeLa cells assessed as inhibition of viral p24 tubular assembly at 100 uM by TEM assay; assay type: functional, organism-based
Summary of the method: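 HeLa-tat cells (10⁵) seeded 1 day before, transfected (FuGENE6) with pC37M plasmid expressing p17-p24 fusion, 100 μM compound in culture medium. At 48–72 h posttransfection fixed in fresh 2.5% glutaraldehyde and intracellular tubular structures examined by TEM.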

Human respirovirus 3 = test: Antiviral activity against Parainfluenza virus 3 infected in african green monkey Vero cells; assay type: functional, organism-based; settings: Human respirovirus 3, Vero; summary of the method: as §4
[37] = system: Human immunodeficiency virus 1; test: Antiviral activity against reverse transcriptase and protease inhibitor-resistant HIV-1 isolate HI98-9 harboring reverse transcriptase M41L, M184V, T215Y and protease L10I, L24I, L63P, V77I, V82T/S mutant gene infected in human PBMC; assay type: functional, organism-based; settings: Human immunodeficiency virus 1, isolate HI98-9; summary of the method: as §1

With `NC(=O)C(N)O` (stereo not given) the EC50 [1] was 14 µM, the EC50 (Vaccinia virus) was 2000 µM and the EC50 [2] was 8 µM. The inhibition [3] was “Active”, the EC50 [4] was 16 µM and the EC50 [5] was 1 µM. For the same compound, the EC50 [6] was 7.6 µM, the Activity (CCRF-CEM) was “Non-toxic” and the EC50 [7] was 1 µM. For the same compound, the inhibition [8] was “Active”, the Activity [9] was 19% and the EC50 [10] was 15 µM. The Activity [11] was 8%, the Activity (HeLa) was “Non-toxic” and the EC50 [12] was 16 µM. The EC50 [13] was 20 µM, the Activity [14] was 62% and the Activity [15] was 11%. For the same compound, the Activity (PBMC [16]) was “inactive”, the EC50 [17] was 24 µM and the inhibition [18] was “Active”. The EC50 [19] was 5.5 µM, the Activity [20] was 9% and the inhibition [21] was “Active”. For the same compound, the EC50 [22] was 33 µM, the EC50 [23] was 4.2 µM and the Activity [24] was 33%. For the same compound, the EC50 [25] was 33 µM, the Activity (PBMC [26]) was “inactive” and the EC50 [27] was 4.6 µM. It also gave an Activity [28] of 4%, an EC50 [29] of 2000 µM and an EC50 (Human alphaherpesvirus 2) of 2000 µM. The Activity [30] was “Non-toxic”, the Activity (L1210) was “Non-toxic” and the Activity (H9) was “Non-toxic”. The Activity [31] was 10%, the EC50 [32] was 24 µM and the Activity [33] was 6%. For the same compound, the Activity (PBMC [34]) was “Non-toxic”, the Activity (FM3A) was “Non-toxic” and the EC50 [35] was 8.6 µM. The inhibition [36] was “Active”, the EC50 (Human respirovirus 3) was 2000 µM and the EC50 [37] was 34 µM.
